Bioassay records (PubChem)
APJ agonist – activates the human apelin receptor APJ | P35414 | CHO-K1 APJ PathHunter beta-arrestin, luminescence; 0% DMSO wells, 100% apelin | activation, % at 20 µM | actives 0.11% (n = 330,000);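 active means activation more than six SD over the plate average, tested at 20 µM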;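 further: 0% = DMSO alone and 100% = apelin-13 at 10 nM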
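Test system – PathHunter CHO-K1 APJ (AGTRL-1) beta-arrestin reporter cells · Input – 1000 cells/well · Compound – single test compound dose, 20 µM final, 1% DMSO · Times – compound stimulation 90 min at 25 °C, detection 60 min · Technique – beta-gal luminescence · Read-out basis – APJ–arrestin association signal · Control set – negative DMSO alone, positive Apelin-13 at 10 nM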
HTR2A ag – agonists of mouse serotonin 5-HT2A receptor (HTR2A); P35363; CHO-K1 mHTR2A beta-arrestin complementation, luminescence; percent of 30 µM serotonin response; activation, % at 7.6 µM; actives 0.66% (n = 360,000); AID 624169;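 active means activation above a run cutoff, the mean activation of all tested compounds plus 3 SD, cut at about 14% in these data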;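 further: 0% = plate median of compound wells and 100% = 30 µM serotonin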
CCR6 antag – CCR6 (human) receptor antagonism; actives 0.49% (n = 340,000); inhibition, % at 20 µM; P51684; AID 493098; CHO-K1 CCR6 PathHunter beta-arrestin, luminescence, CCL20-stimulated;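 active means compounds whose inhibition of the agonist-driven luminescence signal at 20 µM reaches about 50%, limit read from the data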;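 further: cells stimulated with CCL20 at 14 nM final; plate controls were DMSO with CCL20 for no effect and DMSO without agonist for full effect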
CXCR6 inh – CXCR6 (human) receptor inhibition. O00574. CHO-K1 PathHunter CXCR6 beta-arrestin, luminescence. inhibition, % at 20 µM. actives 0.36% (n = 360,000); in the data active means inhibition above about 34%, passing the limit was not always enough;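 further: antagonist mode with CXCL16 agonist at 10 nM final; 0% = 10 nM CXCL16 with DMSO and 100% = unstimulated wells without agonist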
Target sequence (O00574 whole entry, looked up): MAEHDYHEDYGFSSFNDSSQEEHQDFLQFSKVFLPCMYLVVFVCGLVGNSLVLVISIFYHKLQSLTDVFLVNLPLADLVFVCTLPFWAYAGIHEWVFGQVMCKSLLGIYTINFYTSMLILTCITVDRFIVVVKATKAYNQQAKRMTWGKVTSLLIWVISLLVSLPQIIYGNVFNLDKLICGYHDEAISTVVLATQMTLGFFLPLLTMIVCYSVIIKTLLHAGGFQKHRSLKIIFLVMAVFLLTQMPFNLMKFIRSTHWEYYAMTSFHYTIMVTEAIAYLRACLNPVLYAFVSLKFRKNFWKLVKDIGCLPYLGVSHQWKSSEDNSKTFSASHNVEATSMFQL
EBI2 antag – EBI2 (human) antagonism; P32249; EBI2 beta-arrestin recruitment, luminescence, 7a,25-OHC stimulated; inhibition, % at 5 µM; actives 0.81% (n = 360,000); in the data active means inhibition above about 38%;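 further: enzyme fragment complementation signal reports receptor beta-arrestin coupling in cells; 0% = agonist plus DMSO wells and 100% = wells without agonist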
APJ antagonist – APJ receptor antagonism | AID 2521 | actives 0.32% (n = 330,000) | inhibition, % at 20 µM | CHO-K1 APJ beta-arrestin complementation, luminescence;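 active means inhibition above about 40% at 20 µM, limit read from the data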;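 further: cells challenged with 10 nM apelin-13 agonist together with compound; plate controls were apelin-13 plus DMSO wells for no effect and DMSO wells lacking apelin-13 for full effect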
Starred values were filed as active, the others as inactive. Compounds with a hit are over-represented: about 2.1% of the library has one in this group of screens.

Screening CCOc1ccc(S(=O)(=O)NC(C)C(=O)NCc2cccnc2)cc1 (stereo not drawn) returned APJ agonist -3, HTR2A ag 6, CCR6 antag -3, CXCR6 inh -6, EBI2 antag -4 and APJ antagonist -3.
Screening Cc1ccc(NC(=O)C2COc3ccccc3O2)cc1S(=O)(=O)N1CCOCC1 (stereo not drawn) returned APJ agonist -1, HTR2A ag -7, CCR6 antag 1, CXCR6 inh -5, EBI2 antag -7 and APJ antagonist -23.
For O=C(O)c1ccccc1NS(=O)(=O)c1ccc(N/N=C/c2ccc(O)c(O)c2)c([N+](=O)[O-])c1 the results were HTR2A ag -8, CCR6 antag 50*, CXCR6 inh 22 and EBI2 antag 6.
`CC1=C(C)/C(=N\OS(=O)(=O)c2ccc(C)cc2)C=CC1=O` gave HTR2A ag 0, CCR6 antag 76*, CXCR6 inh 55* and EBI2 antag 7.
For CS(=O)(=O)c1ccc(S(=O)CC(=O)Oc2ccc(Cl)cc2)c([N+](=O)[O-])c1 (stereo not drawn) the results were APJ agonist -4, CCR6 antag 61* and APJ antagonist -9.
Screening COc1cc(-c2cc(NC(C)=O)c3ncc(-c4cc(OC)c(OC)c(OC)c4)n3c2)cc(OC)c1OC returned HTR2A ag 3, CXCR6 inh 3 and EBI2 antag -5.
Screening O=C1C(=Cc2ccc(Cl)cc2)Cc2ccccc21 returned HTR2A ag -6, CXCR6 inh 2 and EBI2 antag 26.
`Cc1cccc2cc(C#N)c(SCC(=O)N3CC(=O)Nc4ccccc43)nc12` gave APJ agonist 4, HTR2A ag -2, CCR6 antag 13, CXCR6 inh 1, EBI2 antag 57* and APJ antagonist 7.
For CC(=O)N1c2ccc(S(=O)(=O)N3CCC(C(=O)N4CCN(c5cccc(C(F)(F)F)c5)CC4)CC3)cc2CC1C (stereo not drawn) the results were APJ agonist 11, HTR2A ag 0, CCR6 antag 22, CXCR6 inh 2, EBI2 antag 20 and APJ antagonist 8.
O=C(Nc1cc(S(=O)(=O)Nc2ccc(Cl)cc2)ccc1O)c1ccc(S(=O)(=O)N2CCCCCC2)cc1 was read as APJ agonist -2, HTR2A ag 4, CCR6 antag 9, CXCR6 inh 3, EBI2 antag 10 and APJ antagonist -14.
`OCCNc1cnc2ccccc2n1` gave APJ agonist -2, HTR2A ag 14, CCR6 antag 3, CXCR6 inh 5, EBI2 antag -3 and APJ antagonist -24.
CC(C)c1nnc(NC(=O)c2nc(S(=O)(=O)Cc3ccccc3F)ncc2Cl)s1 was read as APJ agonist 0, CCR6 antag -5 and APJ antagonist -4.
For c1ccc(Nc2nc(-c3ccccc3)ns2)cc1 the results were APJ agonist 1, HTR2A ag 8, CCR6 antag 5, CXCR6 inh -5, EBI2 antag 46* and APJ antagonist -5.
Screening OC(c1cccnc1)c1nc(-c2ccc3c(c2)OCO3)cs1 (stereo not drawn) returned HTR2A ag 3, CXCR6 inh -1 and EBI2 antag -1.
For COc1cc2cnc(CCO[C@H]3CCCCO3)cc2cc1OC the results were APJ agonist -3, HTR2A ag -5, CCR6 antag 8, CXCR6 inh -1, EBI2 antag -7 and APJ antagonist 1.
Screening CC1=NN(c2ccc(Cl)cc2)C(=O)/C1=C\c1cccn1-c1ccc(S(N)(=O)=O)cc1 returned APJ agonist -2, HTR2A ag 5, CCR6 antag 32, CXCR6 inh 5, EBI2 antag 60* and APJ antagonist 36.
`N#C/C(=N\Nc1ccc([N+](=O)[O-])cc1)C(N)=S` gave APJ agonist -10, HTR2A ag -7, CCR6 antag 69*, CXCR6 inh 53*, EBI2 antag 19 and APJ antagonist 69*.
Cc1ccccc1N(CC(=O)NC1CCCCC1)C(=O)CNC(=O)c1cccs1 was read as APJ agonist 0, HTR2A ag 0, CCR6 antag 16, CXCR6 inh 2, EBI2 antag -1 and APJ antagonist -5.
`Fc1ccc(N2CCN(Cc3c[nH]c4ccccc34)CC2)cc1` gave APJ agonist 2 and APJ antagonist 2.
Screening CC(C)(Oc1ccc(F)cc1)C(=O)OCC(=O)c1ccc(S(C)(=O)=O)cc1 returned APJ agonist -12, HTR2A ag -4, CCR6 antag 52*, CXCR6 inh 37, EBI2 antag 7 and APJ antagonist 3.
Screening Cc1ccc(N=C2C(=O)Nc3ccccc32)cc1C returned APJ agonist -9, HTR2A ag 10, CCR6 antag 52*, CXCR6 inh 10, EBI2 antag 0 and APJ antagonist 14.
Nc1c(S(=O)(=O)O)cc(NC(=O)c2ccccc2)c2c1C(=O)c1ccccc1C2=O was read as APJ agonist -1, HTR2A ag -1, CCR6 antag 55*, CXCR6 inh 29, EBI2 antag 11 and APJ antagonist 1.
Cc1ccc2nc(-c3ccc(-c4cccc(Cl)c4)cc3)c(NCc3ccccc3)n2c1 was read as APJ agonist 3, HTR2A ag -6, CCR6 antag 14, CXCR6 inh 12, EBI2 antag 58* and APJ antagonist -37.
COc1ccc(C(=O)CNc2ccccc2Br)cc1 was read as APJ agonist -7, HTR2A ag 2, CCR6 antag 16, CXCR6 inh 8, EBI2 antag 11 and APJ antagonist 6.
`Cc1nn(-c2ccccn2)c2c1C(c1ccccc1Cl)C1=C(N2)c2ccccc2C1=O` (stereo not drawn) gave APJ agonist -2, HTR2A ag 1, CCR6 antag 79*, CXCR6 inh 26, EBI2 antag -4 and APJ antagonist 19.
Cc1ccc(C(c2cc(Cl)c3cccnc3c2O)N2CCN(C)CC2)cc1 (stereo not drawn) was read as APJ agonist -3, HTR2A ag -25, CCR6 antag 57*, CXCR6 inh 33, EBI2 antag 0 and APJ antagonist 30.
For O=C(NCCc1c[nH]c2ccccc12)C(=O)NCC(c1ccco1)N1CCN(c2ccccc2F)CC1 (stereo not drawn) the results were APJ agonist -1, HTR2A ag -1, CCR6 antag 20, CXCR6 inh 2, EBI2 antag 58* and APJ antagonist -14.
